Tested on: MS2 coat protein
Assay: apparent Kd, MS2 coat protein; higher = weaker binding; RNA-MaP array; FMN 200 µM where present
Method in brief: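 Apparent Kd: the median of filtered binding-curve fits from single clusters. Designs were transcribed on Illumina sequencing-chip clusters by stalled E. coli RNA polymerase and titrated with SNAP-549-labelled MS2 coat protein from 0.7 or 1.5 nM, doubling to 3 µM, in 100 mM Tris-HCl pH 7.5, 80 mM KCl, 4 mM MgCl2, BSA, DTT, yeast tRNA and Tween-20. Each series ran without and then with constant ligand, and green signal was normalised to red-channel RNA signal and control-cluster median Fmax.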

[1] = designed as: OFF switch for flavin mononucleotide, no ligand
[2] = ligand present: flavin mononucleotide, designed as: OFF switch for flavin mononucleotide
[3] = designed as: ON switch for flavin mononucleotide, no ligand
[4] = ligand present: flavin mononucleotide, designed as: ON switch for flavin mononucleotide

Row | Sequence | apparent Kd [1] | apparent Kd [2] | apparent Kd [3] | apparent Kd [4]
1 | GCACUGGAUGUAGGAUAUCAGGACGAUAAGUCCUGAGAAGGACAUGAGGAUCACCCAUGUGAUUACACCAGUGCAAAUAAUAUA | 5.78 nM | 7.06 nM | – | –
2 | AAAGGAGGGAGGACCGUACAUGAGGAUCACCCAUGUAUAUCACAGGAUAUAGCAUGUUUAGGCAUCUAGAAGGGUGAUCGGUCA | – | – | 186 nM | 37.7 nM
3 | CUGCUCCGUGUAGGAUAUCCCGGCAACCAAUCGGGAGAAGGACAUGAGGAUCACCCAUGUAUGUUAUUAUCACGUGAAGCGUCC | 23.1 nM | 30.1 nM | – | –
4 | CGGUUACAAGGAUAUACAUGAGGAUCACCCAUGUCUCUCCGGGCGGAUCGAUAAUUUUGUAGAAGGUGUAAGGG | 24.5 nM | 63.7 nM | – | –
5 | AUAAUUUUAUAUUUCUUUUUAUUCAGAAGGCAUAACAUGAGGAUCACCCAUGUAAAUUAAUGUUAUGAGGAUAUGAUUUGGUUA | 24.2 nM | 105 nM | – | –
6 | CAAAACUGAGGAUAUACAUGAGGAUCACCCAUGUCCAAGGUCCUGGGCGGAUGCUGCUGUAGAAGGCGGAAAGA | 22.4 nM | 32.4 nM | – | –
7 | GUACUCAUGUAAGGAUAUGCAGCCGAAACGGCUGCAGAAGGUACUAUAAUACAUGAGGAUCACCCAUGUCAAAAUAAAAUAGUU | – | – | 116 nM | 35.4 nM
8 | UCCCUAAGGCGGGCCGACCAUACAUGAGGAUCACCCAUGUCGAGAAGGUGCUCACGGGUGGGUGGCAAGGAUAUCGGGUCGGAU | – | – | 78.8 nM | 40.5 nM
9 | AAGCUGUCAGGAUAUCGUUAAUUUAGUUGUUUGUAUUAGUUCGAGAAGGGACAUGAGGAUCACCCAUGUAUAUA | 37.8 nM | 76.8 nM | – | –
10 | AGCGUGUAAGGAUAUACGUCGGAUAGCGAAUACUGUCCCUAGUAGAAGGUACAUGAGGAUCACCCAUGUGUCCA | 23.9 nM | 51.8 nM | – | –
11 | AGUAUGAUCCAGAAGGACAUAUGACCAAGACGAAACAUGAGGAUCACCCAUGUAGGAUAUGGAUCAUACAGGAUCGUGAGAUCA | 6.14 nM | 12 nM | – | –
12 | GUGCAUUCGUAGAAGGGUGACAUGAGGAUCACCCAUGUGCGCUGGGCUCAGGAUGCCUCAGCGCCACAGGAUAUACGAAGCACC | – | – | 97.6 nM | 35.1 nM
13 | ACGCGAUGGGAGAAGGUACUUUAAGAAUUUUUCACAUGAGGAUCACCCAUGUAAGGAUAUCCCAUCGUUAAAUAUUAUACAGCA | 5.07 nM | 4.82 nM | – | –
14 | GCUUUAUUGGUCAGGAUAUACAUUUGCUACUCUUUGUAGAAGGGACAUGAGGAUCACCCAUGUACUUUACAUUC | 16 nM | 16.4 nM | – | –
15 | CCUAUGUGAGGAUAUGGUGUUGGCCACAAGGAAAAGCUCCUCCAGAAGGCACAUGAGGAUCACCCAUGUCGUGG | 21.5 nM | 115 nM | – | –
16 | AGAACGUCAGGAUAUGCAACAACAAGUAAAUAGAGAAGAAGGCAGAAGGGACAUGAGGAUCACCCAUGUAAGAA | 36.6 nM | 36.3 nM | – | –
17 | UUGAUAAGGAGAGGAUAUGGACAUGAGGAUCACCCAUGUACAUGGGAAUAUUUACUGAAUUUUUACUAGAAGGCUUACAUAUUU | 15.8 nM | 12.4 nM | – | –
18 | UUUACAUACAUGAGGAUCACCCAUGUGUUCACCCAUGUAAAUCAGGAUAUAUAUAUAUAGAAUGUAUAGAAGGGAUAAUUUUUU | 97.5 nM | 99.7 nM | – | –
19 | CGCCGCACCGGCCUGCGGCAGGGUCAGGAUAUACAUGAGGAUCACCCAUGUGAACGGUGCCCAAUGUAGAAGGGACGAAAAGAA | 17.8 nM | 39.5 nM | – | –
20 | UUGAUAAGGAGAGGAUAUUGACAUGAGGAUCACCCAUGUACAUGGGAGUGUUUACUGAAUUCUUACGAGAAGGCUUACAUAUUU | 245 nM | 166 nM | – | –
21 | AAAACAUGAGGAUCACCCAUGUAAAGAUCGGAAAGUUAGAGUGAGGAUAUACAAAAUUUUAUAUAGUAGAAGGCACUGGGUACA | – | – | 34.6 nM | 33.5 nM
22 | GCAAUAGCAUGAGGAUAUGCUGGAGUUUAGACAGUAGAAGGCAUGUCAUAAGACAUGAGGAUCACCCAUGUAAUUACAAUAGCA | – | – | 45.9 nM | 22.1 nM
23 | GCCAUCGUAUGAGGAUAUGGCACCGCAACGGUGCCAGAAGGCAUGUCAAUAGACAUGAGGAUCACCCAUGUGUUAUCGAUGGCA | – | – | 153 nM | 13.9 nM

— the EternaBench riboswitch data
